We go through two compounds from BindingDB's records for doi:10.1021/acs.jmedchem.5b01947 (Amgen, 2016).

Positions of bridges follow the written chain, without caps; N, C: chain ends. Residues, ends and D or L forms follow the SMILES beside them.

For experiment [1], the target named is T1, Sodium channel protein type 5 subunit alpha (Homo sapiens, UniProt Q14524). The experiment can be described thus: Inhibition of human Nav1.5 expressed in HEK293 cells assessed as inward peak current by ion-works quattro patch clamp electrophysiology method. The gist of the method: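 Stable HEK293 line expressing human NaV1.5, recorded by population patch clamp on the IonWorks Quattro.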
T1 sequence (Q14524 whole entry): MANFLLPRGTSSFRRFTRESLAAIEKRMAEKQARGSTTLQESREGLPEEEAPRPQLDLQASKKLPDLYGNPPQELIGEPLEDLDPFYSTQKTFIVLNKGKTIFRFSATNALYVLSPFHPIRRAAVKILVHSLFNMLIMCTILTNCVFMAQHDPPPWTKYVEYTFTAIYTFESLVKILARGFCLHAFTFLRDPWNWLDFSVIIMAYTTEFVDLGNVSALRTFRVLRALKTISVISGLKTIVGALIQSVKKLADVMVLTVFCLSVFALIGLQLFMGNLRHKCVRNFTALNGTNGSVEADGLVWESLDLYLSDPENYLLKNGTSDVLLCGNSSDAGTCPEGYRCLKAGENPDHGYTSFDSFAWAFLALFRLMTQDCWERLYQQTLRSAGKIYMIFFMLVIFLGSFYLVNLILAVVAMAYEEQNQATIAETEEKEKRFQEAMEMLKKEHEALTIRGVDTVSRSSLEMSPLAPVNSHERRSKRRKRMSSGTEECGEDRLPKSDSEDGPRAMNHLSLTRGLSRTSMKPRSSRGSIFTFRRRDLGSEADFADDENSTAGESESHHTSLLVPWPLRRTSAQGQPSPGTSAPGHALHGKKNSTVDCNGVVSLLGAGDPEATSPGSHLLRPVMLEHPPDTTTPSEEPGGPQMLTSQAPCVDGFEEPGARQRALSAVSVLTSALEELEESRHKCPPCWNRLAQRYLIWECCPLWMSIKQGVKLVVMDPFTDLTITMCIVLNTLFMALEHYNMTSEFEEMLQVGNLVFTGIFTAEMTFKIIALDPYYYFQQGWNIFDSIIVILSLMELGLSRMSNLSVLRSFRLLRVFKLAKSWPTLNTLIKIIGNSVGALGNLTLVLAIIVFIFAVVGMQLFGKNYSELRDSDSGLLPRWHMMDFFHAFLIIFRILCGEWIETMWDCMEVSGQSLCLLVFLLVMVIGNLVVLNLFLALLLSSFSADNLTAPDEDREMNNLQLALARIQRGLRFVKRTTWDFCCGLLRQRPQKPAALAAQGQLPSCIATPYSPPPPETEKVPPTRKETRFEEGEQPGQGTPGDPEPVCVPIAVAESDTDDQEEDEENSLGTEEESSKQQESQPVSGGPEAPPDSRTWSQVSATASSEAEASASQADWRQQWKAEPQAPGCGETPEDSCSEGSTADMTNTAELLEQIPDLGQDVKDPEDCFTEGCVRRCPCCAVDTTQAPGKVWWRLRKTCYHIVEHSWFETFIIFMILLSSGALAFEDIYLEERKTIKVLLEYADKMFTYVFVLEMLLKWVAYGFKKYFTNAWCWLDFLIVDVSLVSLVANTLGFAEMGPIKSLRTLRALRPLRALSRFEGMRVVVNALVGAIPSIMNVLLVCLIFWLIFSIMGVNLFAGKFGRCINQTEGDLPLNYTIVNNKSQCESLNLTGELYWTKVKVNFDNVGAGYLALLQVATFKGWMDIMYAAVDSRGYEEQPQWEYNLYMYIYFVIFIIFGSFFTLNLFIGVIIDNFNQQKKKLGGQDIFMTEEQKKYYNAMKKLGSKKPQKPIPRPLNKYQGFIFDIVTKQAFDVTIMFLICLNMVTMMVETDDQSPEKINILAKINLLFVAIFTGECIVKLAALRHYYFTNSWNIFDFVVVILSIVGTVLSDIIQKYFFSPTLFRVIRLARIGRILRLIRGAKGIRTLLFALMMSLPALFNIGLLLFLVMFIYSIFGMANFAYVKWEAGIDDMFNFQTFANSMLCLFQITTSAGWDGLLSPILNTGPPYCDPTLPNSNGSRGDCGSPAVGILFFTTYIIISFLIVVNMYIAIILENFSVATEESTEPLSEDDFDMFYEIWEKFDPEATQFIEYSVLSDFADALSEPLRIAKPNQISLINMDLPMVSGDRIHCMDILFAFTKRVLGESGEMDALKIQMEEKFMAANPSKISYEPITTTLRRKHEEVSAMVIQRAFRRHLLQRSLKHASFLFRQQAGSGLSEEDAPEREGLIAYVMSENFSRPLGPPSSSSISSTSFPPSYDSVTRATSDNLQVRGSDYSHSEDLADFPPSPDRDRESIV

The target of experiment [2] is T1, Sodium channel protein type 5 subunit alpha. The experiment can be described thus: Inhibition of human Nav1.5 expressed in HEK293 cells by whole cell patch clamp electrophysiology method. The essentials:
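Stable HEK293 line expressing human NaV1.5. Peptides were used only at >95% purity with the correct m/z, and were quantified by chemiluminescent nitrogen detection against a caffeine standard curve.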

Experiment [3] concerns the target Sodium channel protein type 9 subunit alpha (Homo sapiens, UniProt Q15858). Kind of experiment: Inhibition of human Nav1.7 expressed in HEK293 cells by whole cell patch clamp electrophysiology method. On the technique in general: In patch-clamp work, channel activity is measured electrically.

Chain of Sodium channel protein type 9 subunit alpha (Q15858 whole entry): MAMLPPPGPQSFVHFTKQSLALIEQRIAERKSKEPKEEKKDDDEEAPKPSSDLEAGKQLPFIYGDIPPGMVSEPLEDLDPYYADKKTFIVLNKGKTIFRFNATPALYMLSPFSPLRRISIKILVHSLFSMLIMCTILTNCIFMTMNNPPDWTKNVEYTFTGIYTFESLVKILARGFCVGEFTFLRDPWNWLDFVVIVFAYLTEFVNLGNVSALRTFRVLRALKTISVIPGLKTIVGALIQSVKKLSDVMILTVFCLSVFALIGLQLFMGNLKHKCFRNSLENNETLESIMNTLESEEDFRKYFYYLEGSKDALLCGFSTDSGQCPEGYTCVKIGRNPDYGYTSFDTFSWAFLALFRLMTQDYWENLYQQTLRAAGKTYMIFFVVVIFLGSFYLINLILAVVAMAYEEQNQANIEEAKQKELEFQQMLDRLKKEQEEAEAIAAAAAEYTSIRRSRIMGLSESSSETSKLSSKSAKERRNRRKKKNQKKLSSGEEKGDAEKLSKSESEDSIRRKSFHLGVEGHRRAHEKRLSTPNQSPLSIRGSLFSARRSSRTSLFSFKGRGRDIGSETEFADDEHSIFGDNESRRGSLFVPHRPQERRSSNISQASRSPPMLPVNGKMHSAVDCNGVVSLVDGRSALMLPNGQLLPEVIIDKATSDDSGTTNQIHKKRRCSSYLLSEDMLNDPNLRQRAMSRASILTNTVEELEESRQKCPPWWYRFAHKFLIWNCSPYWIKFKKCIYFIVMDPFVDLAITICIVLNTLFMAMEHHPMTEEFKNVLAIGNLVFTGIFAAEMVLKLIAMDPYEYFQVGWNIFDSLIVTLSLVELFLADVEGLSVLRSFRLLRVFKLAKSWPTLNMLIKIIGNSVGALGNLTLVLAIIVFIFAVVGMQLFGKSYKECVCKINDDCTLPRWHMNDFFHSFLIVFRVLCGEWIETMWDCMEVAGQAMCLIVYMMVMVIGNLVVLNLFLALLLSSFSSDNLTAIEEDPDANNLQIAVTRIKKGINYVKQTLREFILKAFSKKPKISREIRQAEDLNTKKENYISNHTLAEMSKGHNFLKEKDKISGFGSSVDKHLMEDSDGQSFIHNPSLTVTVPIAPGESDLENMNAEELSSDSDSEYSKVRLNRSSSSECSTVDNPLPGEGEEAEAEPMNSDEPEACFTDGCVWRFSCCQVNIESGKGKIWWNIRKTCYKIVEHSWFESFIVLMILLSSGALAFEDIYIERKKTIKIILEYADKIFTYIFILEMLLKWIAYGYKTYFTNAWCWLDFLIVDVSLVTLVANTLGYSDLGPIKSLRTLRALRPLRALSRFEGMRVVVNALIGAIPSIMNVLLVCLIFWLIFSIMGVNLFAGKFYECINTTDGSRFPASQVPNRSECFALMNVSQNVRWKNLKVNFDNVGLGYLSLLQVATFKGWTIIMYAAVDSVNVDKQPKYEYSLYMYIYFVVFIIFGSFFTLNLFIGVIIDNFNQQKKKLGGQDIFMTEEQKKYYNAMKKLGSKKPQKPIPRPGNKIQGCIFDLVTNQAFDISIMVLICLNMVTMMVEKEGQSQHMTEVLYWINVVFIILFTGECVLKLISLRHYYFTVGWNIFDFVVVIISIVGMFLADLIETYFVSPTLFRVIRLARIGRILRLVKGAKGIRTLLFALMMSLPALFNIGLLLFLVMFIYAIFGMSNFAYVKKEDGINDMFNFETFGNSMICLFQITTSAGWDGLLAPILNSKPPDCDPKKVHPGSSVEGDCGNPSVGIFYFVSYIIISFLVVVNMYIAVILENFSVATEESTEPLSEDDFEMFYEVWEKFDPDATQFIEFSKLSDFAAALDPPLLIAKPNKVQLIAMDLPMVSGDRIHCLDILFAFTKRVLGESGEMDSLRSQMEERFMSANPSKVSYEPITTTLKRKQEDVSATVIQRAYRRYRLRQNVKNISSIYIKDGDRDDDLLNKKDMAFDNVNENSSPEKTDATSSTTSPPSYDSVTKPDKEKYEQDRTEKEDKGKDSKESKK

Broadly, the IC50 is the concentration that gives 50% inhibition. With `CC[C@H](C)[C@@H]1NC(=O)[C@@H]2CSSC[C@@H]3NC(=O)[C@H](C(C)C)NC(=O)[C@H](CC(C)C)NC(=O)[C@H](CC(N)=O)NC(=O)[C@@H]4CCCN4C(=O)[C@H](CCCNC(=N)N)NC(=O)[C@H](CSSC[C@H](NC(=O)[C@@H](N)CC(=O)O)C(=O)N[C@@H](CCC(=O)O)C(=O)NCC(=O)N[C@@H](Cc4ccccc4)C(=O)N[C@@H](CCSC)C(=O)N[C@@H](CCCNC(=N)N)C(=O)N[C@@H](CCCCN)C(=O)N2)NC(=O)[C@H](CSSC[C@@H](C(=O)N[C@@H](CCCCN)C(=O)N[C@@H](Cc2ccc(O)cc2)C(=O)N[C@H](C(=O)N[C@@H](Cc2ccccc2)C(N)=O)C(C)C)NC(=O)[C@H](Cc2c[nH]c4ccccc24)NC(=O)[C@H](CCCCN)NC(=O)[C@H](Cc2cnc[nH]2)NC(=O)[C@H]([C@@H](C)O)NC(=O)[C@H](CCCNC(=N)N)NC(=O)[C@H](CO)NC3=O)NC(=O)[C@H](CCCCN)NC(=O)[C@H](CC(=O)O)NC(=O)[C@H](CC(N)=O)NC(=O)[C@H](CC(=O)O)NC(=O)[C@@H]2CCCN2C1=O` (H-DCEGFMRKCIPDNDKCCRPNLVCSRTHKWCKYVF-NH2; disulfide 2-17, 9-23, 16-30), the IC50 in experiment [1] was greater than 5 µM.

Consider `CC[C@H](C)[C@@H]1NC(=O)[C@@H]2CSSC[C@@H]3NC(=O)[C@H](C(C)C)NC(=O)[C@H](CC(C)C)NC(=O)[C@H](CC(N)=O)NC(=O)[C@@H]4CCCN4C(=O)[C@H](CCCNC(=N)N)NC(=O)[C@H](CSSC[C@H](NC(=O)[C@@H](N)CC(=O)O)C(=O)N[C@@H](CC(C)C)C(=O)NCC(=O)N[C@@H](Cc4ccccc4)C(=O)N[C@@H](CCSC)C(=O)N[C@@H](CCCNC(=N)N)C(=O)N[C@@H](CCCCN)C(=O)N2)NC(=O)[C@H](CSSC[C@@H](C(=O)N[C@@H](CCCCN)C(=O)N[C@@H](Cc2ccc(O)cc2)C(=O)N[C@H](C(=O)N[C@@H](Cc2ccccc2)C(=O)N[C@@H](Cc2c[nH]c4ccccc24)C(N)=O)C(C)C)NC(=O)[C@H](Cc2c[nH]c4ccccc24)NC(=O)[C@H](CCCCN)NC(=O)[C@H](Cc2c[nH]cn2)NC(=O)[C@H]([C@@H](C)O)NC(=O)[C@H](CCCNC(=N)N)NC(=O)[C@H](CO)NC3=O)NC(=O)[C@H](CCCCN)NC(=O)[C@H](CC(=O)O)NC(=O)[C@H](CC(N)=O)NC(=O)[C@H](CC(=O)O)NC(=O)[C@@H]2CCCN2C1=O`, for which the IC50 in experiment [1] is greater than 5 µM; in experiment [2], 2.7 µM; in experiment [3], 0.01 µM.
